Experimental data as given in ChEMBL document CHEMBL2203144, “Synthesis and evaluation of antimicrobial activity of 4H-pyrimido[2,1-b]benzothiazole, pyrazole and benzylidene derivatives of curcumin” (Eur J Med Chem, 2012).
Calls of active or inactive are those of the source. No cut-off for these calls is given here.

Assays:
Staphylococcus aureus = assay: Antibacterial activity against Staphylococcus aureus ATCC 11632 after 24 hrs by broth microdilution method; assay type: functional
Outline: (§1)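 Microwell broth dilution in brain heart infusion broth (nutrient broth adjusted to pH 7.0). Inoculum from 16 h cultures, adjusted to 0.5 McFarland (1.5 × 10⁸ CFU/mL). 10 µL compound (serial dilutions 20 down to 0.625 or 0.312 µM/mL) plus 10 µL culture added to 150 µL broth. Incubated 24 h at 37 °C. MIC95 is the lowest concentration with no turbidity. Ciprofloxacin reference; inoculum and broth controls.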

Salmonella typhi = assay: Antibacterial activity against Salmonella typhi ATCC 15499 after 24 hrs by broth microdilution method; assay type: functional, Salmonella enterica subsp. enterica serovar Typhi
Outline: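 Broth microdilution in brain heart infusion broth in microwells. Inoculum was prepared from 16 h cultures adjusted to the 0.5 McFarland standard (1.5 × 10⁸ CFU/mL). Compounds were serially diluted from 20 down to 0.625 µM/mL and added to the broth, followed by the bacterial culture. Plates were incubated 24 h at 37 °C, with optical density read. MIC95 was the lowest concentration giving no turbidity. Inoculum and broth controls were included.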

Pseudomonas aeruginosa = assay: Antibacterial activity against Pseudomonas aeruginosa ATCC 23564 after 24 hrs by broth microdilution method; assay type: functional; outline: as §1
Escherichia coli = assay: Antibacterial activity against Escherichia coli ATCC 35218 after 24 hrs by broth microdilution method; assay type: functional; outline: as §1
Bacillus cereus = assay: Antibacterial activity against Bacillus cereus MTCC 7350 after 24 hrs by broth microdilution method; assay type: functional; outline: as §1
Providencia rettgeri = assay: Antibacterial activity against Providencia rettgeri DRDE after 24 hrs by broth microdilution method; assay type: functional; outline: as §1
Aspergillus niger [1] = assay: Antifungal activity against Aspergillus niger after 72 hrs by agar disk diffusion method; assay type: functional
Outline: (§2)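 Sterile filter-paper discs dipped in the acetone dilutions of compound (20–0.315 µM/mL), then dried to remove acetone. Sabouraud dextrose agar plates spread with 1 mL fungal culture. Discs placed aseptically; one drug-free disc served as growth control; fluconazole reference. Plates incubated upright 72 h at 28 °C. Zone of inhibition measured in mm with a scale.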

Aspergillus fumigatus [2] = assay: Antifungal activity against Aspergillus fumigatus after 72 hrs by agar disk diffusion method; assay type: functional; outline: as §2
Aspergillus flavus [3] = assay: Antifungal activity against Aspergillus flavus after 72 hrs by agar disk diffusion method; assay type: functional; outline: as §2
Aspergillus flavus [4] = assay: Antifungal activity against Aspergillus flavus after 72 hrs by broth dilution method; assay type: functional
Outline: (§3)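 Compounds and fluconazole reference were dissolved in acetone at 120 µM/mL and serially diluted to 20–0.315 µM/mL. 10 µL compound plus 10 µL fungal culture broth added to 150 µL Sabouraud dextrose medium per well. Optical density recorded, then incubated 72 h at 28 °C. MIC95 taken from absence of turbidity. Acetone-at-same-dilution solvent control.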

Aspergillus fumigatus [5] = assay: Antifungal activity against Aspergillus fumigatus after 72 hrs by broth dilution method; assay type: functional; outline: as §3
Aspergillus niger [6] = assay: Antifungal activity against Aspergillus niger after 72 hrs by broth dilution method; assay type: functional; outline: as §3
[7] = Cytotoxicity against human L123 cells after 48 hrs by MTT assay; assay type: cell-based
Outline: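 MTT assay. 2×10³ cells per well in MEM + 10% FBS, attached 24 h, then treated at 5, 10, 20, 50 and 100 µM/mL for 48 h; controls received medium with 0.2% DMSO. Duplicate treatments. Cells PBS-washed, given MTT (stock 1 mg/mL) for 4 h at 37 °C. Formazan dissolved in DMSO, read at 590 nm. IC50 is the concentration reducing viability by 50%.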

[8] = Salmonella enterica subsp. enterica serovar Typhi

## COc1cc(/C=C/C(=O)C(=Cc2ccccc2)C(=O)/C=C/c2ccc(O)c(OC)c2)ccc1O
Staphylococcus aureus
  MIC95: 1.25 uM/ml
Salmonella typhi
  MIC95: 2.5 uM/ml
Pseudomonas aeruginosa
  MIC95: inactive
Escherichia coli
  MIC95: 1.25 uM/ml
Bacillus cereus
  MIC95: 0.625 uM/ml
Providencia rettgeri
  MIC95: 0.625 uM/ml
Aspergillus niger [1]
  inhibition zone (IZ): inactive
Aspergillus fumigatus [2]
  inhibition zone (IZ): 15 mm
Aspergillus flavus [3]
  inhibition zone (IZ): inactive
Aspergillus flavus [4]
  MIC95: inactive
Aspergillus fumigatus [5]
  MIC95: 2.5 uM/ml
Aspergillus niger [6]
  MIC95: inactive

## COc1cc(/C=C/c2cc(/C=C/c3ccc(O)c(OC)c3)n(C(N)=O)n2)ccc1O
Staphylococcus aureus
  MIC95: inactive
Salmonella typhi; [8]
  MIC95: inactive
Pseudomonas aeruginosa
  MIC95: 5 uM/ml
Escherichia coli
  MIC95: 2.5 uM/ml
Bacillus cereus
  MIC95: inactive
Providencia rettgeri
  MIC95: 2.5 uM/ml
Aspergillus niger [1]
  inhibition zone (IZ): 15 mm
Aspergillus fumigatus [2]
  inhibition zone (IZ): 20 mm
Aspergillus flavus [3]
  inhibition zone (IZ): inactive
Aspergillus flavus [4]
  MIC95: inactive
Aspergillus fumigatus [5]
  MIC95: 1.25 uM/ml
Aspergillus niger [6]
  MIC95: 5 uM/ml

## OC(Cn1cncn1)(Cn1cncn1)c1ccc(F)cc1F [FLUCONAZOLE]
Aspergillus niger [1]
  inhibition zone (IZ): 18 mm
Aspergillus fumigatus [2]
  inhibition zone (IZ): 22 mm
Aspergillus flavus [3]
  inhibition zone (IZ): 25 mm
Aspergillus flavus [4]
  MIC95: 1.25 uM/ml
Aspergillus fumigatus [5]
  MIC95: 1.25 uM/ml
Aspergillus niger [6]
  MIC95: 2.5 uM/ml

## COc1cc(/C=C/c2cc(/C=C/c3ccc(O)c(OC)c3)n(C(=O)c3ccncc3)n2)ccc1O
Staphylococcus aureus
  MIC95: 1.25 uM/ml
Salmonella typhi
  MIC95: 5 uM/ml
Pseudomonas aeruginosa
  MIC95: 1.25 uM/ml
Escherichia coli
  MIC95: 2.5 uM/ml
Bacillus cereus
  MIC95: inactive
Providencia rettgeri
  MIC95: inactive
Aspergillus niger [1]
  inhibition zone (IZ): 18 mm
Aspergillus fumigatus [2]
  inhibition zone (IZ): inactive
Aspergillus flavus [3]
  inhibition zone (IZ): 22 mm
[7]
  IC50: > 100 uM/ml
Aspergillus flavus [4]
  MIC95: 2.5 uM/ml
Aspergillus fumigatus [5]
  MIC95: inactive
Aspergillus niger [6]
  MIC95: 2.5 uM/ml

## COc1cc(/C=C/c2cc(/C=C/c3ccc(O)c(OC)c3)n(C(N)=S)n2)ccc1O
Staphylococcus aureus
  MIC95: 1.25 uM/ml
Salmonella typhi
  MIC95: 2.5 uM/ml
Pseudomonas aeruginosa
  MIC95: 2.5 uM/ml
Escherichia coli
  MIC95: inactive
Bacillus cereus
  MIC95: 0.625 uM/ml
Providencia rettgeri
  MIC95: 1.25 uM/ml
Aspergillus niger [1]
  inhibition zone (IZ): 22 mm
Aspergillus fumigatus [2]
  inhibition zone (IZ): 25 mm
Aspergillus flavus [3]
  inhibition zone (IZ): 20 mm
Aspergillus flavus [4]
  MIC95: 1.25 uM/ml
Aspergillus fumigatus [5]
  MIC95: 2.5 uM/ml
Aspergillus niger [6]
  MIC95: 2.5 uM/ml

## COc1cc(/C=C/C(=O)C(=Cc2ccccc2O)C(=O)/C=C/c2ccc(O)c(OC)c2)ccc1O
Staphylococcus aureus
  MIC95: 1.25 uM/ml
Salmonella typhi
  MIC95: 5 uM/ml
Pseudomonas aeruginosa
  MIC95: 1.25 uM/ml
Escherichia coli
  MIC95: 2.5 uM/ml
Bacillus cereus
  MIC95: 1.25 uM/ml
Providencia rettgeri
  MIC95: 1.25 uM/ml
Aspergillus niger [1]
  inhibition zone (IZ): 17 mm
Aspergillus fumigatus [2]
  inhibition zone (IZ): 20 mm
Aspergillus flavus [3]
  inhibition zone (IZ): inactive
[7]
  IC50: 50 uM/ml
Aspergillus flavus [4]
  MIC95: inactive
Aspergillus fumigatus [5]
  MIC95: 2.5 uM/ml
Aspergillus niger [6]
  MIC95: 2.5 uM/ml

## COc1cc(/C=C/C(=O)C2=C(/C=C/c3ccc(O)c(OC)c3)N=C3Sc4ccccc4N3C2c2ccc([N+](=O)[O-])cc2)ccc1O (stereo not drawn)
Staphylococcus aureus
  MIC95: inactive
Salmonella typhi
  MIC95: 20 uM/ml
Pseudomonas aeruginosa
  MIC95: 10 uM/ml
Escherichia coli
  MIC95: 5 uM/ml
Bacillus cereus
  MIC95: 2.5 uM/ml
Providencia rettgeri
  MIC95: 10 uM/ml
Aspergillus niger [1]
  inhibition zone (IZ): 10 mm
Aspergillus fumigatus [2]
  inhibition zone (IZ): 15 mm
Aspergillus flavus [3]
  inhibition zone (IZ): inactive
[7]
  IC50: > 100 uM/ml
Aspergillus flavus [4]
  MIC95: inactive
Aspergillus fumigatus [5]
  MIC95: 20 uM/ml
Aspergillus niger [6]
  MIC95: 10 uM/ml

## COc1cc(/C=C/c2cc(/C=C/c3ccc(O)c(OC)c3)n(-c3ccc([N+](=O)[O-])cc3[N+](=O)[O-])n2)ccc1O
Staphylococcus aureus
  MIC95: 1.25 uM/ml
Salmonella typhi
  MIC95: 2.5 uM/ml
Pseudomonas aeruginosa
  MIC95: inactive
Escherichia coli
  MIC95: inactive
Bacillus cereus
  MIC95: 1.25 uM/ml
Providencia rettgeri
  MIC95: inactive
Aspergillus niger [1]
  inhibition zone (IZ): 17 mm
Aspergillus fumigatus [2]
  inhibition zone (IZ): inactive
Aspergillus flavus [3]
  inhibition zone (IZ): 20 mm
[7]
  IC50: > 100 uM/ml
Aspergillus flavus [4]
  MIC95: 1.25 uM/ml
Aspergillus fumigatus [5]
  MIC95: inactive
Aspergillus niger [6]
  MIC95: 2.5 uM/ml

## COc1cc(/C=C/C(=O)C2=C(/C=C/c3ccc(O)c(OC)c3)N=C3Sc4ccccc4N3C2c2ccc(O)c(OC)c2)ccc1O (stereo not drawn)
Staphylococcus aureus
  MIC95: inactive
Salmonella typhi
  MIC95: 10 uM/ml
Pseudomonas aeruginosa
  MIC95: 5 uM/ml
Escherichia coli
  MIC95: 10 uM/ml
Bacillus cereus
  MIC95: 2.5 uM/ml
Providencia rettgeri
  MIC95: 10 uM/ml
Aspergillus niger [1]
  inhibition zone (IZ): inactive
Aspergillus fumigatus [2]
  inhibition zone (IZ): inactive
Aspergillus flavus [3]
  inhibition zone (IZ): 11 mm
Aspergillus flavus [4]
  MIC95: 12 uM/ml
Aspergillus fumigatus [5]
  MIC95: inactive
Aspergillus niger [6]
  MIC95: inactive

## COc1cc(/C=C/C(=O)C2=C(/C=C/c3ccc(O)c(OC)c3)N=C3Sc4ccccc4N3C2c2ccc(C)cc2)ccc1O (stereo not drawn)
Staphylococcus aureus
  MIC95: 20 uM/ml
Salmonella typhi; [8]
  MIC95: inactive
Pseudomonas aeruginosa
  MIC95: inactive
Escherichia coli
  MIC95: 10 uM/ml
Bacillus cereus
  MIC95: 5 uM/ml
Providencia rettgeri
  MIC95: 20 uM/ml
Aspergillus niger [1]
  inhibition zone (IZ): inactive
Aspergillus fumigatus [2]
  inhibition zone (IZ): inactive
Aspergillus flavus [3]
  inhibition zone (IZ): inactive
Aspergillus flavus [4]
  MIC95: inactive
Aspergillus fumigatus [5]
  MIC95: inactive
Aspergillus niger [6]
  MIC95: inactive

## O=C(O)c1cn(C2CC2)c2cc(N3CCNCC3)c(F)cc2c1=O [CIPROFLOXACIN]
Staphylococcus aureus
  MIC95: 1.25 uM/ml
Salmonella typhi
  MIC95: 2.5 uM/ml
Pseudomonas aeruginosa
  MIC95: 1.25 uM/ml
Escherichia coli
  MIC95: 1.25 uM/ml
Bacillus cereus
  MIC95: 0.625 uM/ml
Providencia rettgeri
  MIC95: 1.25 uM/ml

## COc1cc(/C=C/C(=O)CC(=O)/C=C/c2ccc(O)c(OC)c2)ccc1O [CURCUMIN]
Staphylococcus aureus
  MIC95: 20 uM/ml
Salmonella typhi
  MIC95: 20 uM/ml
Pseudomonas aeruginosa
  MIC95: inactive
Escherichia coli
  MIC95: 20 uM/ml
Bacillus cereus
  MIC95: 10 uM/ml
Providencia rettgeri
  MIC95: 20 uM/ml
Aspergillus niger [1]
  inhibition zone (IZ): 9 mm
Aspergillus fumigatus [2]
  inhibition zone (IZ): 12 mm
Aspergillus flavus [3]
  inhibition zone (IZ): inactive
Aspergillus flavus [4]
  MIC95: inactive
Aspergillus fumigatus [5]
  MIC95: 20 uM/ml
Aspergillus niger [6]
  MIC95: 20 uM/ml

## COc1cc(/C=C/C(=O)C2=C(/C=C/c3ccc(O)c(OC)c3)N=C3Sc4ccccc4N3C2c2ccc(O)cc2)ccc1O (stereo not drawn)
Staphylococcus aureus
  MIC95: 1.25 uM/ml
Salmonella typhi
  MIC95: 20 uM/ml
Pseudomonas aeruginosa
  MIC95: 10 uM/ml
Escherichia coli
  MIC95: 5 uM/ml
Bacillus cereus
  MIC95: 2.5 uM/ml
Providencia rettgeri
  MIC95: inactive
Aspergillus niger [1]
  inhibition zone (IZ): inactive
Aspergillus fumigatus [2]
  inhibition zone (IZ): 12 mm
Aspergillus flavus [3]
  inhibition zone (IZ): inactive
Aspergillus flavus [4]
  MIC95: inactive
Aspergillus fumigatus [5]
  MIC95: 5 uM/ml
Aspergillus niger [6]
  MIC95: inactive
